Source: ChEMBL document CHEMBL1147105, “In vitro and in vivo activities of PD 0305970 and PD 0326448, new bacterial gyrase/topoisomerase inhibitors with potent antibacterial activities versus multidrug-resistant gram-positive and fastidious organism groups” (2007)
Values after ≈ are worked out from the molar mass of the structure shown.

What was measured:
Format in all cases: functional
Enterococcus faecalis [1] = assay: Antibacterial activity against VanB-resistant Enterococcus faecalis
Outline: (§1)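 Broth microdilution MIC per CLSI guidelines, incubated at 35°C. Cation-adjusted Mueller-Hinton broth for nonfastidious organisms and staphylococci. Streptococci tested in the same broth with 3% lysed horse blood. Anaerobes tested in supplemented Brucella broth inside an anaerobe chamber (5% CO2, 5% H2, 90% N2), read after 48 h. Strains were mainly recent clinical isolates with confirmed identity.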

Enterococcus faecium = assay: Antibacterial activity against VanB-resistant Enterococcus faecium; outline: as §1
Corynebacterium jeikeium = assay: Antibacterial activity against Corynebacterium jeikeium
Outline: (§2)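 Broth microdilution MIC following CLSI guidelines, in cation-adjusted Mueller-Hinton broth containing 3% lysed horse blood, incubated at 35°C. Clinical isolates with identity confirmed. Reported as MIC range, MIC50 and MIC90.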

Corynebacterium sp. = assay: Antibacterial activity against Corynebacterium sp.; outline: as §2
Haemophilus influenzae [2] = assay: Antibacterial activity against beta-lactamase negative Haemophilus influenzae
Outline: (§3)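 Broth microdilution MIC following CLSI guidelines, in Haemophilus test medium at 35°C.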

Haemophilus influenzae [3] = assay: Antibacterial activity against beta-lactamase positive Haemophilus influenzae; outline: as §3
Legionella pneumophila = assay: Antibacterial activity against Legionella pneumophila
Outline: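 Broth microdilution MIC per CLSI guidelines, run in buffered yeast extract α-ketoglutarate broth at 35°C and read after 48 h.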

Citrobacter koseri = assay: Antibacterial activity against Citrobacter diversus
Outline: (§4)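 Broth microdilution MIC following CLSI guidelines, in cation-adjusted Mueller-Hinton broth, incubated at 35°C. Recent clinical isolates and reference strains, with identity confirmed by automated and standard microbiological methods. Results reported as MIC range, MIC50 and MIC90.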

Citrobacter freundii = assay: Antibacterial activity against Citrobacter freundii; outline: as §4
Enterobacter cloacae = assay: Antibacterial activity against Enterobacter cloacae; outline: as §4
Escherichia coli = assay: Antibacterial activity against Escherichia coli; outline: as §4
Klebsiella oxytoca = assay: Antibacterial activity against Klebsiella oxytoca; outline: as §4
Morganella morganii = assay: Antibacterial activity against Morganella morganii; outline: as §4
Proteus mirabilis = assay: Antibacterial activity against Proteus mirabilis; outline: as §4
Shigella dysenteriae = assay: Antibacterial activity against Shigella dysenteriae
Acinetobacter sp. = assay: Antibacterial activity against Acinetobacter sp.; outline: as §4
Burkholderia cepacia = assay: Antibacterial activity against Burkholderia cepacia; outline: as §4
Pseudomonas aeruginosa = assay: Antibacterial activity against Pseudomonas aeruginosa; outline: as §4
Fusobacterium sp. = assay: Antibacterial activity against Fusobacterium sp.
Outline: (§5)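 Anaerobic broth microdilution MIC following CLSI guidelines, in supplemented Brucella broth. Run in an anaerobe chamber under 5% CO2, 5% H2 and 90% N2 at 35°C, and read after 48 h. Reported as MIC range, MIC50 and MIC90.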

[4] = system: Peptoniphilus asaccharolyticus; assay: Antibacterial activity against Peptostreptococcus asaccharolyticus; outline: as §5
Finegoldia magna = assay: Antibacterial activity against Peptostreptococcus magnus; outline: as §5
Streptococcus pyogenes = assay: Antibacterial activity against Streptococcus pyogenes
Outline: (§6)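 Broth microdilution MIC following CLSI guidelines, in cation-adjusted Mueller-Hinton broth with 3% lysed horse blood. Plates incubated at 35°C. Clinical isolates and reference strains, with identity confirmed by standard microbiological methods.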

Fusobacterium nucleatum = assay: Antibacterial activity against Fusobacterium nucleatum; outline: as §5
[5] = system: Bacteroides thetaiotaomicron; assay: Antibacterial activity against Bacteroides thetaiotaomicron; outline: as §5
Bacteroides ovatus = assay: Antibacterial activity against Bacteroides ovatus; outline: as §5
Staphylococcus aureus [6] = assay: Antibacterial activity against oxacillin-susceptible Staphylococcus aureus
Outline: (§7)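 MIC by CLSI broth microdilution for nonfastidious organisms, in cation-adjusted Mueller-Hinton broth incubated at 35°C.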

Staphylococcus aureus [7] = assay: Antibacterial activity against oxacillin-resistant Staphylococcus aureus; outline: as §1
Staphylococcus aureus [8] = assay: Antibacterial activity against oxacillin and levofloxacin-resistant Staphylococcus aureus; outline: as §1
Staphylococcus aureus [9] = assay: Antibacterial activity against vancomycin-intermediate Staphylococcus aureus; outline: as §1
[10] = system: Staphylococcus epidermidis; assay: Antibacterial activity against oxacillin-susceptible Staphylococcus epidermidis; outline: as §7
[11] = system: Staphylococcus epidermidis; assay: Antibacterial activity against oxacillin-resistant Staphylococcus epidermidis; outline: as §1
[12] = system: Staphylococcus haemolyticus; assay: Antibacterial activity against Staphylococcus haemolyticus; outline: as §2
[13] = system: Staphylococcus saprophyticus; assay: Antibacterial activity against Staphylococcus saprophyticus; outline: as §4
Staphylococcus warneri = assay: Antibacterial activity against Staphylococcus warneri; outline: as §4
Streptococcus agalactiae = assay: Antibacterial activity against Streptococcus agalactiae; outline: as §2
Streptococcus equinus = assay: Antibacterial activity against Streptococcus bovis; outline: as §6
Streptococcus pneumoniae [14] = assay: Antibacterial activity against penicillin-susceptible Streptococcus pneumoniae; outline: as §1
Streptococcus pneumoniae [15] = assay: Antibacterial activity against penicillin-resistant Streptococcus pneumoniae; outline: as §1
Enterococcus faecalis [16] = assay: Antibacterial activity against Enterococcus faecalis; outline: as §1
Enterococcus faecalis [17] = assay: Antibacterial activity against VanA-resistant Enterococcus faecalis; outline: as §1
Prevotella buccae = assay: Antibacterial activity against Prevotella buccae; details: Segatella buccae; outline: as §5
Prevotella corporis = assay: Antibacterial activity against Prevotella corporis; outline: as §5
Hoylesella oralis = assay: Antibacterial activity against Prevotella oralis; outline: as §5
Neisseria meningitidis = assay: Antibacterial activity against Neisseria meningitidis
Outline: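 MIC by broth microdilution in gonococcal broth, incubated at 35°C in 5% CO2. Reported as MIC range, MIC50 and MIC90.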

Streptococcus salivarius = assay: Antibacterial activity against Streptococcus salivarius; outline: as §6
Streptococcus mitis = assay: Antibacterial activity against Streptococcus mitis; outline: as §6
Streptococcus viridans = assay: Antibacterial activity against Streptococcus viridans; outline: as §6

Cc1c(N2CC[C@@H]([C@H](C)N)C2)c(F)cc2c(=O)[nH]c(=O)n(C3CC3)c12
MIC50 (Enterococcus faecalis [1]): 0.25 µg/mL (≈ 0.722 µM) | MIC90 (Enterococcus faecalis [1]): 0.5 µg/mL (≈ 1.44 µM) | MIC (Enterococcus faecium): 1 µg/mL (≈ 2.89 µM) | MIC50 (Corynebacterium jeikeium): 0.5 µg/mL (≈ 1.44 µM) | MIC90 (Corynebacterium jeikeium): 1 µg/mL (≈ 2.89 µM) | MIC50 (Corynebacterium sp.): 0.5 µg/mL (≈ 1.44 µM) | MIC90 (Corynebacterium sp.): 1 µg/mL (≈ 2.89 µM) | MIC50 (Haemophilus influenzae [2]): 0.25 µg/mL (≈ 0.722 µM) | MIC90 (Haemophilus influenzae [2]): 0.5 µg/mL (≈ 1.44 µM) | MIC50 (Haemophilus influenzae [3]): 0.5 µg/mL (≈ 1.44 µM) | MIC90 (Haemophilus influenzae [3]): 1 µg/mL (≈ 2.89 µM) | MIC50 (Legionella pneumophila): 0.5 µg/mL (≈ 1.44 µM) | MIC90 (Legionella pneumophila): 0.5 µg/mL (≈ 1.44 µM) | MIC50 (Citrobacter koseri): 2 µg/mL (≈ 5.77 µM) | MIC90 (Citrobacter koseri): 8 µg/mL (≈ 23.1 µM) | MIC50 (Citrobacter freundii): 8 µg/mL (≈ 23.1 µM) | MIC90 (Citrobacter freundii): > 64 µg/mL | MIC50 (Enterobacter cloacae): 2 µg/mL (≈ 5.77 µM) | MIC90 (Enterobacter cloacae): 16 µg/mL (≈ 46.2 µM) | MIC50 (Escherichia coli): 2 µg/mL (≈ 5.77 µM) | MIC90 (Escherichia coli): 8 µg/mL (≈ 23.1 µM) | MIC50 (Klebsiella oxytoca): 2 µg/mL (≈ 5.77 µM) | MIC90 (Klebsiella oxytoca): 16 µg/mL (≈ 46.2 µM) | MIC50 (Morganella morganii): 2 µg/mL (≈ 5.77 µM) | MIC90 (Morganella morganii): 32 µg/mL (≈ 92.4 µM) | MIC50 (Proteus mirabilis): 2 µg/mL (≈ 5.77 µM) | MIC90 (Proteus mirabilis): 8 µg/mL (≈ 23.1 µM) | MIC50 (Shigella dysenteriae): 2 µg/mL (≈ 5.77 µM) | MIC90 (Shigella dysenteriae): 4 µg/mL (≈ 11.5 µM) | MIC50 (Acinetobacter sp.): 4 µg/mL (≈ 11.5 µM) | MIC90 (Acinetobacter sp.): 64 µg/mL (≈ 185 µM) | MIC50 (Burkholderia cepacia): 32 µg/mL (≈ 92.4 µM) | MIC90 (Burkholderia cepacia): > 64 µg/mL | MIC50 (Pseudomonas aeruginosa): 8 µg/mL (≈ 23.1 µM) | MIC90 (Pseudomonas aeruginosa): > 64 µg/mL | MIC (Fusobacterium sp.): 0.125 µg/mL (≈ 0.361 µM) | MIC [4]: 0.06 µg/mL (≈ 0.173 µM) | MIC (Finegoldia magna): 0.06 µg/mL (≈ 0.173 µM) | MIC50 (Streptococcus pyogenes): 0.03 µg/mL (≈ 0.0866 µM) | MIC90 (Streptococcus pyogenes): 0.03 µg/mL (≈ 0.0866 µM) | MIC (Fusobacterium nucleatum): 0.125 µg/mL (≈ 0.361 µM) | MIC50 [5]: 16 µg/mL (≈ 46.2 µM) | MIC90 [5]: 32 µg/mL (≈ 92.4 µM) | MIC50 (Bacteroides ovatus): 16 µg/mL (≈ 46.2 µM) | MIC90 (Bacteroides ovatus): 32 µg/mL (≈ 92.4 µM) | MIC50 (Staphylococcus aureus [6]): 0.25 µg/mL (≈ 0.722 µM) | MIC90 (Staphylococcus aureus [6]): 0.25 µg/mL (≈ 0.722 µM) | MIC50 (Staphylococcus aureus [7]): 0.25 µg/mL (≈ 0.722 µM) | MIC90 (Staphylococcus aureus [7]): 0.5 µg/mL (≈ 1.44 µM) | MIC50 (Staphylococcus aureus [8]): 1 µg/mL (≈ 2.89 µM) | MIC90 (Staphylococcus aureus [8]): 4 µg/mL (≈ 11.5 µM) | MIC (Staphylococcus aureus [9]): 0.25 µg/mL (≈ 0.722 µM) | MIC [10]: 0.125 µg/mL (≈ 0.361 µM) | MIC50 [11]: 0.25 µg/mL (≈ 0.722 µM) | MIC90 [11]: 0.25 µg/mL (≈ 0.722 µM) | MIC50 [12]: 0.25 µg/mL (≈ 0.722 µM) | MIC90 [12]: 1 µg/mL (≈ 2.89 µM) | MIC50 [13]: 0.125 µg/mL (≈ 0.361 µM) | MIC90 [13]: 0.5 µg/mL (≈ 1.44 µM) | MIC (Staphylococcus warneri): 0.125 µg/mL (≈ 0.361 µM) | MIC50 (Streptococcus agalactiae): 0.015 µg/mL (≈ 0.0433 µM) | MIC90 (Streptococcus agalactiae): 0.03 µg/mL (≈ 0.0866 µM) | MIC50 (Streptococcus equinus): 0.06 µg/mL (≈ 0.173 µM) | MIC90 (Streptococcus equinus): 0.06 µg/mL (≈ 0.173 µM) | MIC50 (Streptococcus pneumoniae [14]): 0.03 µg/mL (≈ 0.0866 µM) | MIC90 (Streptococcus pneumoniae [14]): 0.06 µg/mL (≈ 0.173 µM) | MIC50 (Streptococcus pneumoniae [15]): 0.03 µg/mL (≈ 0.0866 µM) | MIC90 (Streptococcus pneumoniae [15]): 0.06 µg/mL (≈ 0.173 µM) | MIC50 (Enterococcus faecalis [16]): 0.25 µg/mL (≈ 0.722 µM) | MIC90 (Enterococcus faecalis [16]): 0.5 µg/mL (≈ 1.44 µM) | MIC (Enterococcus faecalis [17]): 0.25 µg/mL (≈ 0.722 µM) | MIC50 (Prevotella buccae): 0.5 µg/mL (≈ 1.44 µM) | MIC90 (Prevotella buccae): 2 µg/mL (≈ 5.77 µM) | MIC50 (Prevotella corporis): 0.5 µg/mL (≈ 1.44 µM) | MIC90 (Prevotella corporis): 2 µg/mL (≈ 5.77 µM) | MIC50 (Hoylesella oralis): 0.5 µg/mL (≈ 1.44 µM) | MIC90 (Hoylesella oralis): 2 µg/mL (≈ 5.77 µM) | MIC50 (Neisseria meningitidis): 0.5 µg/mL (≈ 1.44 µM) | MIC90 (Neisseria meningitidis): 1 µg/mL (≈ 2.89 µM) | MIC50 (Streptococcus salivarius): 0.03 µg/mL (≈ 0.0866 µM) | MIC90 (Streptococcus salivarius): 0.06 µg/mL (≈ 0.173 µM) | MIC50 (Streptococcus mitis): 0.03 µg/mL (≈ 0.0866 µM) | MIC90 (Streptococcus mitis): 0.06 µg/mL (≈ 0.173 µM) | MIC50 (Streptococcus viridans): 0.03 µg/mL (≈ 0.0866 µM) | MIC90 (Streptococcus viridans): 0.06 µg/mL (≈ 0.173 µM)
